# ABHD4 inh = ABHD4 inhibitors, primary screen, biochemical, fluorescence polarization, mouse; (Lyso)-N-acylphosphatidylethanolamine lipase (Mus musculus), Q8VD66; purified mABHD4, FP-Rh probe fluorescence polarization; inhibition, % at 8.92 µM; actives 0.54% (n = 370,000);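 active = inhibition exceeding the mean over every tested compound plus 3 SD, cut at about 30% in these data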
#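 System: mouse ABHD4 enzyme, wild type / Medium: HEPES pH 7.0, NaCl, Pluronic buffer / Reagent: FP-Rh activity-based fluorescent probe / Control set: S159A mutant high control, sample median low control / Detection: fluorescence polarization with parallel and perpendicular emission, 525/598 nm / Schedule: 45 min + 60 min at 25 °C / Compound dosing: 8.92 µM, single dose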
# SIAE inh = human SIAE inhibitors, primary screen, biochemical, fluorescence polarization, FP-Rh probe, 1536-well HTS; Sialate O-acetylesterase (Homo sapiens), Q9HAT2; SIAE FP-Rh probe binding; inhibition, % at 9.66 µM; actives 0.69% (n = 370,000); AID 1053197, 2014;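 active = inhibition above a cutoff: mean of compounds within the control limits plus 3 SD of those, cut at about 17% in these data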
# PRMT1 FP inh = PRMT1 methyltransferase inhibitors, primary screen, biochemical, fluorescence polarization; recombinant PRMT1, activity-based probe fluorescence polarization; inhibition, % at 2.79 µM; actives 1.3% (n = 370,000); AID 652257, 2013;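 active = inhibition above about 21% made by adding two undisclosed values, limit read from the data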
# HTRA1 inhibitor = HTRA1 serine protease inhibitors, primary screen, biochemical, fluorescence polarization, HTS | inhibition, % at 5.96 µM | actives 0.5% (n = 340,000) | Q92743 | AID 504803, 2011 | recombinant HTRA1, FP-rhodamine activity-based probe; in the data active = inhibition above about 36%
# Target sequence (Q92743 whole entry, looked up): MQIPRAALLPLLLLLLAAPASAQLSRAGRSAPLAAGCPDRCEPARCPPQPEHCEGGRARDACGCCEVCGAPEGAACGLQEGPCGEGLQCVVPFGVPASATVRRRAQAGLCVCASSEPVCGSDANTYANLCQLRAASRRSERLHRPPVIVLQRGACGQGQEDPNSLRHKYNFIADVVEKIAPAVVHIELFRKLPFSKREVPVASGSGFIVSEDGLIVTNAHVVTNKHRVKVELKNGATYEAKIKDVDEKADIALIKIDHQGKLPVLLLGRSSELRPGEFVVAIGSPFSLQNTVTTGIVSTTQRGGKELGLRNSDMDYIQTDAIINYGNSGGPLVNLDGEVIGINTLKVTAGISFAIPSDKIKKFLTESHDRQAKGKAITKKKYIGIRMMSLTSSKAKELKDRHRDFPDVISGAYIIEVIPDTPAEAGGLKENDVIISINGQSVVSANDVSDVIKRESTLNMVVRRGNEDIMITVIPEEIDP
# JMJD2C inh = inhibitors of GASC-1 histone demethylase, primary screen, biochemical, fluorescence, DELFIA europium | GST-JMJD2C(1-420) H3K9me3 demethylation | inhibition, % at 2.35 µM | actives 0.069% (n = 330,000);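 active = more than half of a compound's replicate wells show inhibition beyond 50%, single wells judged on their own value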;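 also: signal counts dimethyl H3K9 product captured on neutravidin plate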
# HTRA1 inh conf = HTRA1 protease inhibitors, retest, confirmation, biochemical, fluorescence polarization; shares compounds with HTRA1 inhibitor; recombinant HTRA1, FP-rhodamine activity-based probe; inhibition, % at 5.96 µM; actives 66% (n = 1,600); AID 540248, 2011;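 active = mean inhibition over three repeats above a set limit taken from the earlier primary screen, cut at about 37% in these data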;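 also: inhibitors block probe binding so polarization drops and inhibition rises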
# PRMT1 inh conf = PRMT1 methyltransferase inhibitors, confirmation, biochemical, fluorescence polarization, triplicate | shares compounds with PRMT1 FP inh | recombinant His-PRMT1, activity-based probe fluorescence polarization | inhibition, % at 2.79 µM | actives 42% (n = 3,300) | AID 687036, 2013;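 active = mean inhibition across replicates above the hit cutoff derived for the earlier primary screen, cut at about 22% in these data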
# mABHD4 conf = ABHD4 inhibitors, retest, confirmation, biochemical, fluorescence polarization, mouse; shares compounds with ABHD4 inh; purified mABHD4, FP-Rh probe fluorescence polarization; inhibition, % at 8.92 µM; actives 55% (n = 1,800); AID 720658, 2013;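 active = mean inhibition across replicates above the hit cutoff set in the primary screen, cut at about 30% in these data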
# SIAE inh conf = human SIAE inhibitors, retest, confirmation, biochemical, fluorescence polarization, FP-Rh probe, triplicate | shares compounds with SIAE inh | SIAE FP-Rh activity-based probe | inhibition, % at 9.66 µM | actives 13% (n = 2,300) | AID 1117263, 2014;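 active = mean inhibition of the replicates above the hit cutoff set in the primary screen, cut at about 17% in these data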;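 also: inhibitors lower polarization as more probe stays unbound to SIAE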
# A number is an active result; - = inactive; . = no result shown. Most compounds without a hit are left out; they make up all but 2.4% or so of the library.
SMILES,ABHD4 inh,SIAE inh,PRMT1 FP inh,HTRA1 inhibitor,JMJD2C inh,PRMT1 inh conf,others
N#Cc1ccc(NC(=S)N2Cc3cc(Br)ccc3-n3nncc3C2)cc1,-,-,-,.,.,.,
CC1=NN(c2ccccc2)C(=O)C1/C=C1\C(=O)NC(=O)N(c2ccc(C)c(C)c2)C1=O (stereo unspecified),-,-,-,-,-,.,
CCN(CC)c1ccc(N=Cc2c(O)n(-c3ccc(Cl)cc3)c(=O)[nH]c2=O)cc1,-,-,-,-,-,.,
COc1cccc2c1C(=O)c1c(O)c3c(c(O)c1C2=O)CC(O)(C(C)=NO)CC3OC1CC(N)C(O)C(C)O1 (stereo unspecified),59,55,145,56,.,139,HTRA1 inh conf=67;mABHD4 conf=59;SIAE inh conf=44
Cn1nnc(CC[N+](C)(C)C)n1,-,-,-,.,-,.,
COP(=S)(OC)SCN1C(=O)c2ccccc2C1=O,-,-,59,-,-,76,
CCOC(=O)N(c1ccccc1)P1(=S)OCCO1,-,-,-,-,-,.,
Cn1cccc1/C=C1/C(=O)NC(=S)N(Cc2ccc(F)cc2)C1=O,49.2,-,26.8,45.0,-,64.7,mABHD4 conf=57.2
S=P(NCCNP(=S)(N1CC1)N1CC1)(N1CC1)N1CC1,-,-,58.1,-,.,-,
Oc1cccc2nc3ccccc3nc12,-,18,-,67,-,.,HTRA1 inh conf=60;SIAE inh conf=-
CN1CCc2cc3c(c4c2C1Cc1ccccc1-4)OCO3 (stereo unspecified),46,24,51,68,-,.,HTRA1 inh conf=-;mABHD4 conf=50;SIAE inh conf=-
CN(Cc1ccccc1)Cc1ccccc1OC(=O)N(C)C,-,-,-,-,-,.,
CN1C(=O)NC(=O)/C(=C/c2ccc(C(=O)O)cc2)C1=O,-,-,31,-,-,-,
COC(=O)C1=C(c2ccc(OC(F)(F)F)cc2)C[C@@H]2CC[C@H]1N2C(=O)N1CCC(C)CC1,-,-,-,-,-,.,
S=P(NCCSCc1ccccc1)(N1CC1)N1CC1,-,-,29.4,-,.,-,
CCOC(=O)c1cc(C)sc1/N=C/C1C(=O)NC(=S)NC1=O,-,-,86,-,-,-,
COC(=O)COc1ccc(/C=C2\C(=O)NC(=S)N(c3ccc(C)cc3)C2=O)cc1OC,-,-,32,-,-,27,
COc1ccc(C)cc1NC1=NCCCS1,-,-,-,-,-,.,
C[C@]12CCC3C(CC[C@H]4C[C@H](O)CC[C@]34C)C1C[C@@H](CCCCl)[C@@H]2O (stereo partly specified),-,-,-,.,.,.,
O=c1[nH]c(=S)n(-c2ccccc2F)c(O)c1C=Nc1ccc(N2CCOCC2)cc1,57.8,-,-,-,-,.,mABHD4 conf=-
COC(=O)C1=C(c2cccc(OCc3ccccc3)c2)C[C@@H]2CC[C@H]1N2C(=O)NC1CCN(Cc2ccccc2)CC1,-,-,-,-,.,.,
COC(=O)C1=C(c2ccccc2OCc2ccccc2)C[C@@H]2CC[C@H]1N2C(=O)NCc1cccc(C(F)(F)F)c1,-,-,-,-,-,.,
NN=C1C(Cl)=C(Cl)C(Cl)=C1Cl,-,-,26,-,.,-,
Cc1cc2c(C(F)(F)F)cc(=O)oc2c2c1NCCC2,-,-,38.4,-,-,58.5,
COc1ccc(N2C(=O)/C(=C/c3ccc(OC)c(OC)c3)C(=O)NC2=S)cc1,-,-,41,-,-,49,
CCOC(=O)CNC(=O)CSP(=S)(OCC)OCC,-,-,-,-,-,.,

# High-throughput results (PubChem)
